Measurements published in ChEMBL document CHEMBL1128520, “Synthesis of (dialkylamino)alkyl-disubstituted pyrimido[5,6,1- de]acridines, a novel group of anticancer agents active on a multidrug resistant cell line” (J Med Chem, 1995).

Tests used:
[1] = system: L1210; assay: The compound was tested in vitro for cytotoxic activity against L1210 Murine leukemia cell line; type: functional, cell-based; settings: Mus musculus
Summary of the method: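 Murine L1210 leukemia cells grown in suspension in RPMI 1640 with 5% fetal calf serum and penicillin/streptomycin, 37 °C, 5% CO2, passaged every 2–3 days. Log-phase cells seeded at 0.05×10^6 cells/mL. Exposure 48 h. Growth read by cellular protein content. EC50 is the concentration giving 50% growth inhibition. At least five runs, mean ± SEM.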

[2] = system: LoVo; assay: The compound was tested in vitro for cytotoxic activity against Doxorubicin resistant LoVo/Dx human colon adenocarcinoma cell line; type: functional, cell-based
Summary of the method: (§1)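 LoVo and doxorubicin-resistant LoVo/Dx monolayers grown in Ham's F-12 with 10% fetal calf serum, penicillin/streptomycin, L-glutamine and MEM vitamins, 37 °C, 5% CO2. Log-phase cells seeded at 0.02×10^6 cells/mL. Exposure 72 h. Growth measured by cellular protein content. EC50 is the concentration giving 50% growth inhibition. At least five runs, mean ± SEM.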

[3] = Resistance Index is the ratio of EC50 of LoVo/Dx cell line and EC50 of LoVo cell line; type: functional
[4] = system: LoVo; assay: The compound was tested in vitro for cytotoxic activity against sensitive LoVo human colon adenocarcinoma cell line; type: functional, cell-based; summary of the method: as §1
[5] = species: Mus musculus; assay: The compound was tested for toxicity (number of toxic deaths/total number of mice 7 days after the day 5 injection); 6/6; type: organism-based; settings: in vivo, 168 h
[6] = species: Mus musculus; assay: The compound was tested for toxicity (number of toxic deaths/total number of mice 7 days after the day 5 injection); 0/6; type: organism-based; settings: in vivo, 168 h
[7] = system: Mus musculus; assay: The compound was tested for anti tumor activity against P388 Murine Leukemia (%T/C = ratio of survival time of the treated to the control mice) at 0.39 mg/kg; type: functional
Summary of the method: (§2)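 P388 leukemia cells, 10^6 per mouse, given ip on day 0 to (BALB/c × DBA/2) F1 hybrid mice; line kept by ip passage in DBA/2 mice. Groups of 6 treated and 12 control mice. %T/C = mean survival time of treated / control × 100; ≥125 taken as significant.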

[8] = system: Mus musculus; assay: The compound was tested for anti tumor activity against P388 Murine Leukemia (%T/C = ratio of survival time of the treated to the control mice) at 0.78 mg/kg; type: functional; summary of the method: as §2
[9] = system: Mus musculus; assay: The compound was tested for anti tumor activity against P388 Murine Leukemia (%T/C = ratio of survival time of the treated to the control mice) at 0.19 mg/kg; type: functional; summary of the method: as §2
[10] = system: Mus musculus; assay: The compound was tested for anti tumor activity against P388 Murine Leukemia (%T/C = ratio of survival time of the treated to the control mice) at 1.56 mg/kg; type: functional; summary of the method: as §2
[11] = system: Mus musculus; assay: The compound was tested for anti tumor activity against P388 Murine Leukemia (%T/C = ratio of survival time of the treated to the control mice) at 3.12 mg/kg; type: functional; summary of the method: as §2
[12] = species: Mus musculus; assay: The compound was tested for toxicity (number of toxic deaths/total number of mice 7 days after the day 5 injection); 1/6; type: organism-based; settings: in vivo, 168 h

SMILES | EC50 [1] | EC50 [2] | Resistance index [3] | EC50 [4] | Toxicity [5] | Toxicity [6] | T/C [7] | T/C [8] | T/C [9] | T/C [10] | T/C [11] | Toxicity [12]
CN(C)CCn1c(=O)c2ccc(NCCN3CCNCC3)c3c(=O)c4ccccc4n(c1=O)c23.Cl | 210 nM | 1000 nM | 1.2 | 850 nM | – | – | – | – | – | – | – | –
Cl.O=C1c2ccccc2C(=O)c2c(NCCNCCO)ccc(NCCNCCO)c21 | 350 nM | 36800 nM | 57.5 | 640 nM | – | – | – | – | – | – | – | –
CCN(CC)CCNc1ccc2c(=O)n(CCN(C)C)c(=O)n3c4ccccc4c(=O)c1c23.Cl | 52 nM | 100 nM | 1.9 | 52 nM | – | – | – | – | – | – | – | –
CN(C)CCCNc1ccc2c(=O)n(CCN(C)C)c(=O)n3c4ccccc4c(=O)c1c23.Cl | 63 nM | 160 nM | 0.8 | 190 nM | – | – | – | – | – | – | – | –
CN(C)CCn1c(=O)c2ccc(NCCNCCO)c3c(=O)c4ccccc4n(c1=O)c23.Cl | 4.5 nM | 230 nM | 7.7 | 30 nM | 6 | 0 | 244% | 233% | 189% | 167% | 70% | –
CN(C)CCNc1ccc2c(=O)n(CCN(C)C)c(=O)n3c4ccccc4c(=O)c1c23.Cl | 2.2 nM | – | – | – | 6 | 0 | 222% | 222% | 166% | 100% | 70% | 1
CN(C)CCn1c(=O)c2ccc(Cl)c3c(=O)c4ccccc4n(c1=O)c23.Cl | 500 nM | 1400 nM | 1.2 | 1200 nM | – | – | – | – | – | – | – | –
